Data as given in ChEMBL document CHEMBL1212851, “Baculiferins A-O, O-sulfated pyrrole alkaloids with anti-HIV-1 activity, from the Chinese marine sponge Iotrochota baculifera” (Bioorg Med Chem, 2010).
Values after ≈ are worked out from the molar mass of the structure shown. Active and inactive are the calls of the source. The calls are words filed in the database; no cut-off is given here.

Tests used:
[1] = test system: A2780; assay: Cytotoxicity against human A2780 cells; format: functional, cell-based
[2] = test system: Human immunodeficiency virus 1; assay: Binding affinity to HIV1 recombinant Vif at 20 ug/ml
How it was run: (§1)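 Recombinant gp41, Vif or APOBEC3G each immobilized on a CM5 sensor chip in a separate flow cell. Binding monitored by surface plasmon resonance on a BIAcore instrument.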

[3] = test system: Human immunodeficiency virus 1; assay: Antiviral activity against HIV1 infected in human HEK293 cells assessed as inhibition of viral replication; format: functional, organism-based
How it was run: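 VSVG-pseudotyped HIV-luc virus system in HEK-293 cells, used to assess inhibition of HIV-1 replication.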

[4] = test system: HCT-8; assay: Cytotoxicity against human HCT8 cells; format: functional, cell-based; details: for IC50: pooled result: one value given for 4 cell lines, strains, targets or settings
[5] = test system: Human immunodeficiency virus 1; assay: Binding affinity to HIV1 recombinant gp41 at 20 ug/ml; how it was run: as §1
[6] = biological target: DNA dC->dU-editing enzyme APOBEC-3G (Homo sapiens) (UniProt Q9HC16); assay: Binding affinity to human recombinant APOBEC3G at 20 ug/ml; how it was run: as §1
DNA dC->dU-editing enzyme APOBEC-3G (Homo sapiens), sequence (Q9HC16 whole entry): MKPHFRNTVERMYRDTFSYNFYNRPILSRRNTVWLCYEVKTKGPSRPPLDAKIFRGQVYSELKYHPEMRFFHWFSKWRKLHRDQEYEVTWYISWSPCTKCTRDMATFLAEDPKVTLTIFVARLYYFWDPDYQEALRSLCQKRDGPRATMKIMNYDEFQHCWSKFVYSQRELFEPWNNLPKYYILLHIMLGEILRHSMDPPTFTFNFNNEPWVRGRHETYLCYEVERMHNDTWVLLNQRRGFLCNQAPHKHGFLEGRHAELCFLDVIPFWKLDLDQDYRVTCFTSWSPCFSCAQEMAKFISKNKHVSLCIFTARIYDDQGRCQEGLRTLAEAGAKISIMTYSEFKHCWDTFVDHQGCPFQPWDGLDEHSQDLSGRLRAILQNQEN

[7] = test system: A549; assay: Cytotoxicity against human A549 cells; format: functional, cell-based
[8] = test system: BGC-823; assay: Cytotoxicity against human BGC823 cells; format: functional, cell-based
[9] = test system: Bel-7402; assay: Cytotoxicity against human Bel7402 cells; format: functional, cell-based
[10] = test system: Human immunodeficiency virus 1; assay: Antiviral activity against HIV1 3B infected in human MAGI cells after 40 to 48 hrs assessed as inhibition of viral life cycle; format: functional, organism-based; details: Human immunodeficiency virus 1, 3B
How it was run: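 HeLa-CD4-LTR-β-gal (MAGI) indicator cells plated at 6000 per well and infected with 2000 TCID50 HIV-1 IIIB. Compounds added in fourfold serial dilutions, five dilutions with four replicates each, at a final top concentration of half the 200 µg/mL stock dilution. Cells incubated 40–48 h at 37 °C in 5% CO2, then fixed, stained, and blue cells counted by microscopy. Single-round infection.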

[11] = test system: Candida albicans; assay: Multidrug reversal activity in Candida albicans isolate GU5 assessed as brefeldin A MIC in presence of 30 uM compound expressing CDR1 and CDR2 by two fold dilution method
[12] = test system: Candida albicans; assay: Effect on brefeldin A MIC against Candida albicans isolate GU4 in presence of 30 uM compound by two fold dilution method
[13] = test system: Human immunodeficiency virus 1; assay: Antiviral activity against HIV1 3B infected in human MT4 cells after 5 days by p24 antigen detection assay; format: functional, organism-based; details: Human immunodeficiency virus 1, 3B, MT4, 120 h
How it was run: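 MT-4 cells infected with 10000 TCID50 HIV-1 IIIB for 2 h at 37 °C, washed, then plated at 5 × 10^4 cells per well. Compounds added from 250 µg/mL in fivefold serial dilutions, five dilutions with four replicates each. Cultures held 5 d at 37 °C in 5% CO2. On day 3 half the supernatant was replaced with fresh compound or medium. On day 5 supernatant p24 measured, inhibition computed relative to virus control, and IC50 taken by linear regression.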

RU [2] | RU [5] | RU [6] | IC50 [10] | MIC [11] | MIC [12] | IC50 [13] | SMILES | Activity [1] | Activity [3] | Activity [4] | Activity [7] | Activity [8] | Activity [9] | IC50 [1] | IC50 [4]
– | – | – | – | 50 µg/mL | 12.5 µg/mL | – | O=C1C(c2ccc(O)c(O)c2)=c2c(c3c(n2CCc2ccc(O)cc2)=C(c2ccc(O)c(O)c2)C(=O)c2cc(O)c(OS(=O)(=O)O)cc2-3)-c2cc(OS(=O)(=O)O)c(O)cc21 [BACULIFERIN D] | inactive | inactive | inactive | inactive | inactive | inactive | – | –
362 pg/mm2 | 109 pg/mm2 | 992 pg/mm2 | 2.7 µg/mL (≈ 3.15 µM) | 50 µg/mL | 12.5 µg/mL | 4.6 µg/mL (≈ 5.36 µM) | O=C1C(c2ccc(O)c(O)c2)=c2c(c3c(n2CCc2ccc(O)cc2)=C(c2ccc(O)c(OS(=O)(=O)O)c2)C(=O)c2cc(O)c(OS(=O)(=O)O)cc2-3)-c2cc(O)c(O)cc21 [BACULIFERIN E] | inactive | inactive | inactive | inactive | inactive | inactive | – | –
362 pg/mm2 | 109 pg/mm2 | 992 pg/mm2 | 2.7 µg/mL (≈ 3.15 µM) | 50 µg/mL | 12.5 µg/mL | 4.6 µg/mL (≈ 5.36 µM) | O=C1C(c2ccc(O)c(OS(=O)(=O)O)c2)=c2c(c3c(n2CCc2ccc(O)cc2)=C(c2ccc(O)c(O)c2)C(=O)c2cc(O)c(OS(=O)(=O)O)cc2-3)-c2cc(O)c(O)cc21 [BACULIFERIN F] | inactive | inactive | inactive | inactive | inactive | inactive | – | –
447 pg/mm2 | 125 pg/mm2 | 572 pg/mm2 | 4.4 µg/mL (≈ 4.69 µM) | – | – | 3.2 µg/mL (≈ 3.41 µM) | O=C1C(c2ccc(O)c(OS(=O)(=O)O)c2)=c2c(c3c(n2CCc2ccc(O)cc2)=C(c2ccc(O)c(OS(=O)(=O)O)c2)C(=O)c2cc(O)c(OS(=O)(=O)O)cc2-3)-c2cc(O)c(O)cc21 [BACULIFERIN G] | – | inactive | – | – | – | – | 19.7 µM | 19.7 µM
259 pg/mm2 | 76.2 pg/mm2 | 578 pg/mm2 | 1.3 µg/mL (≈ 1.39 µM) | – | – | 1.4 µg/mL (≈ 1.49 µM) | O=C1C(c2ccc(O)c(O)c2)=c2c(c3c(n2CCc2ccc(O)cc2)=C(c2ccc(O)c(OS(=O)(=O)O)c2)C(=O)c2cc(O)c(OS(=O)(=O)O)cc2-3)-c2cc(OS(=O)(=O)O)c(O)cc21 [BACULIFERIN H] | inactive | inactive | inactive | inactive | inactive | inactive | – | –
448 pg/mm2 | 523 pg/mm2 | – | < 0.4 µg/mL | – | – | 5.5 µg/mL (≈ 9.73 µM) | O=C1C(c2ccc(O)c(O)c2)=C2C(=C(c3ccc(O)c(O)c3)C(=O)N2CCc2ccc(O)cc2)c2cc(O)c(O)cc21 [BACULIFERIN K] | inactive | inactive | inactive | inactive | inactive | inactive | – | –
1980 pg/mm2 | 469 pg/mm2 | 2170 pg/mm2 | 4.1 µg/mL (≈ 6.45 µM) | – | – | 7 µg/mL (≈ 11 µM) | O=C(O)Cn1c2c(c3c1=C(c1ccc(O)c(O)c1)C(=O)c1cc(O)c(O)cc1-3)-c1cc(O)c(O)cc1C(=O)C=2c1ccc(O)c(O)c1 [BACULIFERIN L] | inactive | inactive | inactive | inactive | inactive | inactive | – | –
1900 pg/mm2 | 380 pg/mm2 | 2460 pg/mm2 | 0.2 µg/mL (≈ 0.279 µM) | 50 µg/mL | 12.5 µg/mL | 5 µg/mL (≈ 6.99 µM) | O=C(O)Cn1c2c(c3c1=C(c1ccc(O)c(O)c1)C(=O)c1cc(O)c(OS(=O)(=O)O)cc1-3)-c1cc(O)c(O)cc1C(=O)C=2c1ccc(O)c(O)c1 [BACULIFERIN M] | inactive | inactive | – | – | – | – | – | 65.8 µM
597 pg/mm2 | 953 pg/mm2 | – | < 0.1 µg/mL | – | – | 4.4 µg/mL (≈ 8.74 µM) | O=C(O)CN1C(=O)C(c2ccc(O)c(O)c2)=C2C1=C(c1ccc(O)c(O)c1)C(=O)c1cc(O)c(O)cc12 [BACULIFERIN N] | inactive | inactive | inactive | inactive | inactive | inactive | – | –
-25.7 pg/mm2 | -23 pg/mm2 | -26.3 pg/mm2 | > 25 µg/mL | 25 µg/mL | 12.5 µg/mL | > 25 µg/mL | O=C1C(c2ccc(O)c(O)c2)=c2c(c3c(n2CCc2ccc(O)cc2)=C(c2ccc(O)c(O)c2)C(=O)c2cc(O)c(O)cc2-3)-c2cc(O)c(O)cc21 [PURPURONE] | inactive | inactive | inactive | inactive | inactive | inactive | – | –

More lines, now with the values behind:

SMILES | RU [2] | RU [5] | RU [6] | IC50 [10] | MIC [11] | MIC [12] | IC50 [13] | Activity [1] | Activity [3] | Activity [4] | Activity [7] | Activity [8] | Activity [9] | IC50 [1] | IC50 [4]
O=C1C(c2ccc(O)c(O)c2)=C2C(=C(c3ccc(O)c(O)c3)C(=O)N2CCc2ccc(OS(=O)(=O)O)cc2)c2cc(O)c(O)cc21 | 529 pg/mm2 | 1490 pg/mm2 | 765 pg/mm2 | – | – | – | – | inactive | inactive | inactive | inactive | inactive | inactive | – | –
O=C1C(c2ccc(O)c(O)c2)=C2C(=C(c3ccc(OS(=O)(=O)O)c(O)c3)C(=O)N2CCc2ccc(O)cc2)c2cc(O)c(O)cc21 | 638 pg/mm2 | 1350 pg/mm2 | – | – | – | – | – | inactive | inactive | inactive | inactive | inactive | inactive | – | –
O=c1oc2cc(O)c(O)cc2c2c1[nH]c1c(=O)oc3cc(O)c(O)cc3c12 | 11.7 pg/mm2 | – | – | – | – | – | – | inactive | inactive | inactive | inactive | inactive | inactive | – | –
O=C1C(c2ccc(O)c(O)c2)=c2c(c3c(n2CCc2ccc(O)cc2)=C(c2ccc(O)c(O)c2)C(=O)c2cc(O)c(OS(=O)(=O)O)cc2-3)-c2cc(O)c(O)cc21 [BACULIFERIN A] | 111 pg/mm2 | 17.1 pg/mm2 | 171 pg/mm2 | 3.7 µg/mL (≈ 4.76 µM) | 50 µg/mL | 12.5 µg/mL | 7.6 µg/mL (≈ 9.77 µM) | inactive | inactive | inactive | inactive | inactive | inactive | – | –
O=C1C(c2ccc(O)c(O)c2)=c2c(c3c(n2CCc2ccc(O)cc2)=C(c2ccc(O)c(OS(=O)(=O)O)c2)C(=O)c2cc(O)c(O)cc2-3)-c2cc(O)c(O)cc21 [BACULIFERIN B] | 152 pg/mm2 | 12.9 pg/mm2 | 89.7 pg/mm2 | 1.3 µg/mL (≈ 1.67 µM) | 50 µg/mL | 12.5 µg/mL | 2.2 µg/mL (≈ 2.83 µM) | inactive | inactive | inactive | inactive | inactive | inactive | – | –
O=C1C(c2ccc(O)c(OS(=O)(=O)O)c2)=c2c(c3c(n2CCc2ccc(O)cc2)=C(c2ccc(O)c(OS(=O)(=O)O)c2)C(=O)c2cc(O)c(O)cc2-3)-c2cc(O)c(O)cc21 [BACULIFERIN C] | 296 pg/mm2 | 116 pg/mm2 | 886 pg/mm2 | 1.2 µg/mL (≈ 1.4 µM) | – | – | 8.4 µg/mL (≈ 9.79 µM) | inactive | inactive | inactive | inactive | inactive | inactive | – | –
O=c1oc2cc(O)c(O)cc2c2c1[nH]c1c(=O)oc3cc(O)c(OS(=O)(=O)O)cc3c12 [BACULIFERIN O] | – | – | – | – | – | – | – | inactive | inactive | – | – | – | – | – | 33.1 µM
